Rows were chosen to be rich in hits. Some 3.3% of all compounds tested hit in one or more screens of this group.
Statin myotox sup = suppressors of statin myotoxicity in C2C12 myotubes, primary screen, cell-based, single point, plate reader | C2C12 myotubes + simvastatin, ATP luminescence, 48 h; scaled: DMSO 0, geranylgeraniol control 100 | rescue of ATP level, % at 7.49 µM | 330,000 compounds, 0.78% hits;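 active = mean ATP rescue above about 67%, or every replicate alone reaching that limit, limit read from the data, passing the limit was not always enough; inconclusive = no clear call, values can overlap the other calls; inactive = mean under the limit and some replicate under it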;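 note: myotubes were challenged with 10 µM simvastatin during compound exposure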
XiGFP reactiv = activators of inactive X chromosome reactivation, primary screen, imaging, XiGFP fibroblasts, GFP high-content imaging, set 2 | XiGFP mouse fibroblasts, % GFP-positive cells imaging, 3 d; cells co-treated with 5-aza-dC sensitizer; scaled so ellipticine positive control = 100% | activation, % at 7.58 µM | 360,000 compounds, 0.055% hits;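 active = mean normalized replicate activation at least 10% and every replicate at or above 10%; inconclusive = only one of the two criteria met; inactive = mean below 10% and not all replicates reach 10%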
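System: 68-5-11 XiGFP fibroblast line | Buffer or medium: DMEM containing 5-aza-dC | Compound: Single point | Times: Compounds 3 days, fix/stain 15 min at room temperature | Benchmarks: Positive control ellipticine, 6 µM final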
DENV2 CPE rescue = inhibitors of DENV2 cytopathic effect, primary screen, cell-based, plate reader, single concentration; 350,000 compounds, 1.7% hits; AID 651640, 2012; CPE inhibition, % at 9.99 µM; DENV2-infected cells, cytopathic effect rescue; in the data active = CPE inhibition above about 20%, passing the limit was not always enough; inconclusive = no clear call, values can overlap the other calls; tested in BHK-21 cells
E-selectin induc = E-selectin induction in HUVECs, primary screen, imaging, HUVEC, immunofluorescence imaging, single point. P16581. normalized: neutral wells 0, TNF-alpha wells 100. activation, % at 7.58 µM. 260,000 compounds, 0.37% hits;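 active = mean E-selectin-positive cell signal at least 10% of the positive control, reached in at least 60% of replicates, without over 20% cell loss; inconclusive = no rule given, readout overlaps actives, possibly toxicity-flagged; inactive = the rest, including those meeting only one limit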
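assay system = HUVEC, human umbilical vein endothelial cells | input = 3,000 HUVEC seeded per well | medium = EGM-2 growth medium on 0.1% gelatin-coated wells | dosing = one compound dose added by pin transfer | signal = immunofluorescence imaging | read-out basis = % PE-positive cells | control set = TNF-alpha, DMSO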
PglD inh = C. jejuni PglD acetyltransferase inhibitors, primary screen, biochemical, DTNB colorimetric, single point; purified PglD enzyme, DTNB colorimetric CoA detection; inhibition, % at 12.5 µM; 360,000 compounds, 0.098% hits; in the data active = inhibition above about 16%, passing the limit was not always enough; inconclusive = no clear call, values can overlap the other calls
FGF22 binding = binders of human FGF22 protein, primary screen, FGF22 synaptogenesis inhibitor project, biophysical, thermal shift, single point. Fibroblast growth factor 22 (Homo sapiens), Q9HCT0. recombinant FGF22 thermal shift, SYPRO orange fluorescence; percent of sucrose octasulfate shift, DMSO zero. activity (Tm shift, normalised), % at 9.99 µM. 340,000 compounds, 1.5% hits. AID 651658, 2012;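 active = mean Tm shift, scaled 0 neutral to 100 positive control, at about 1.3% or above, every replicate too, limit read from the data; inconclusive = no clear call, values can overlap the other calls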
Target sequence (Q9HCT0 whole entry, looked up): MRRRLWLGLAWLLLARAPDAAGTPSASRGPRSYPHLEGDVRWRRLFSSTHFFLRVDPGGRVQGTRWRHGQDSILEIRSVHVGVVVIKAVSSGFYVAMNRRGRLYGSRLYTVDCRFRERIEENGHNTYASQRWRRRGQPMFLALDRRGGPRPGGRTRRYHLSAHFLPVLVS
Large screens that a line does not name were inactive.

C[C@@H]1CN([C@@H](C)CO)C(=O)c2cc(NS(=O)(=O)c3ccc(Cl)cc3)ccc2O[C@@H](C)CCCCO[C@H]1CN(C)S(=O)(=O)c1cccs1	DENV2 CPE rescue 35.8 (no result: Statin myotox sup, E-selectin induc)
CCN1/C(=C/c2ccc3cc(C)cc(C)c3[n+]2CC)Sc2cc(C)ccc21	XiGFP reactiv 109.6 (no result: E-selectin induc)
COc1ccc2c3c(n(C)c2c1)[C@H](CO)N(C(=O)Nc1ccccc1F)CC31CN(C)C1	DENV2 CPE rescue 86.0 (no result: Statin myotox sup, PglD inh)
COc1cccc(NC(=O)CN(C)C(=O)Cc2ccc3c(c2)OCCO3)c1	DENV2 CPE rescue 42
COc1ccc(-c2ccc([C@H]3[C@H]4CN(CC5CCOCC5)CCCCN4[C@H]3CO)cc2)cc1	none
CN(Cc1nc2ccc(F)cc2[nH]1)Cc1c(C(=O)N(C)C)nc2ccc(Cl)cn12	none (no result: Statin myotox sup, E-selectin induc, PglD inh)
CCCNC(=O)N(C)C[C@@H]1Oc2cc(-c3ccncc3)ccc2S(=O)(=O)N([C@@H](C)CO)C[C@H]1C	none
COc1ccc(CNc2ncnc3c2[nH]c2ccccc23)cc1	none (no result: Statin myotox sup, E-selectin induc)
O=C(C[C@H]1C[C@H]2c3cc(NC(=O)Nc4ccccc4F)ccc3O[C@H]2[C@H](CO)O1)NC1CCCC1	DENV2 CPE rescue 20
CC(C)c1cn(CC[C@H]2CC[C@H](NC(=O)C3CC3)[C@H](CO)O2)nn1	DENV2 CPE rescue 62
CN(CC(=O)Nc1ccccc1Br)c1ncnc2sccc12	none (no result: E-selectin induc)
CC(=O)Nc1cc(-c2ccc(C(=O)NC3CC3)cc2)cn2c(-c3cccc(C(C)=O)c3)cnc12	none
CO[C@H]1CN(C)C(=O)c2ccc(NC(=O)c3cnccn3)cc2OC[C@H](C)NC[C@H]1C	DENV2 CPE rescue 53.2
Cc1ccc(S(=O)(=O)Nc2ccc3c(c2)CC(=O)N([C@H](C)CO)C[C@H](C)[C@H](CN(C)Cc2ccc(Oc4ccccc4)cc2)O3)cc1	DENV2 CPE rescue 49.8
C[C@@H]1CCCCO[C@H](CN(C)C(=O)Nc2cccc3ccccc23)[C@@H](C)CN([C@@H](C)CO)C(=O)c2cc(NS(=O)(=O)c3cn(C)cn3)ccc2O1	DENV2 CPE rescue 89.0 (no result: Statin myotox sup)
CCNC(=O)C[C@H]1CC[C@@H]2[C@H](COC[C@H](O)CN2Cc2ccc(Cl)c(Cl)c2)O1	DENV2 CPE rescue 81.9
CCOC(=O)c1c(-c2cccs2)csc1NC(=O)CN1CCOCC1	Statin myotox sup 93 (no result: XiGFP reactiv, DENV2 CPE rescue, E-selectin induc, FGF22 binding)
CNC[C@@H]1Oc2ccc(NS(=O)(=O)c3c(C)noc3C)cc2CC(=O)N([C@H](C)CO)C[C@H]1C	none
C[C@H]1CN([C@@H](C)CO)C(=O)Cc2cc(NC(=O)CCC(F)(F)F)ccc2O[C@@H]1CN(C)Cc1ccc(C(=O)Nc2ccccc2N)cc1	none (no result: Statin myotox sup, E-selectin induc, PglD inh)
O=C(c1ccccc1)N1CC[C@@H]2[C@H](CO)Nc3ccc(C#Cc4cccc(F)c4)cc3[C@@H]21	DENV2 CPE rescue 116
COc1ccc(C#Cc2ccc([C@H]3[C@@H](CO)N4CCCCN(C(=O)Nc5ccccc5)C[C@@H]34)cc2)cc1	DENV2 CPE rescue 71 (no result: Statin myotox sup)
O=[N+]([O-])c1ccccc1S(=O)(=O)Nc1cccc(-c2ccc3nncn3n2)c1	DENV2 CPE rescue 64.8 (no result: E-selectin induc)
CO[C@@H]1CN(C)C(=O)c2ccc(NS(C)(=O)=O)cc2OC[C@@H](C)N(Cc2ccccc2)C[C@H]1C	none (no result: Statin myotox sup, DENV2 CPE rescue, E-selectin induc, PglD inh, FGF22 binding)
CCNC(=O)[C@H]1[C@H](CO)[C@H]2Cn3c(ccc(-c4cccc(F)c4)c3=O)[C@@H]1N2C(=O)c1cnccn1	none
CSc1cccc(NC(=O)CCNC(=O)c2ccco2)c1	FGF22 binding 43 (no result: Statin myotox sup, PglD inh)
CC(C)NC(=O)Nc1ccc2c(c1)C(=O)N([C@H](C)CO)C[C@H](C)[C@@H](CN(C)Cc1ccc(C(F)(F)F)cc1)O2	none
O=C(/C=C/c1ccc(Cl)c([N+](=O)[O-])c1)Nc1ccc(NC(=O)c2ccco2)cc1	none (no result: PglD inh)
Cc1csc(SCC(=O)Nc2cccc(S(=O)(=O)N3CCCC3)c2)n1	Statin myotox sup 136 (no result: XiGFP reactiv, DENV2 CPE rescue, E-selectin induc, FGF22 binding)
O=C(C[C@@H]1CC[C@H](NC(=O)c2ccccc2)[C@H](CO)O1)NCCc1ccncc1	none
CN1CCN(CCOc2ccc(-c3ccccc3)cc2)CC1	DENV2 CPE rescue 48.9 (no result: E-selectin induc)
CCC(C)(C)NC(=O)/C=C/c1ccccc1[N+](=O)[O-]	none (no result: Statin myotox sup, PglD inh)
C=CCn1cc(-c2ccccc2)cc(C#N)c1=O	Statin myotox sup 141 (no result: XiGFP reactiv, DENV2 CPE rescue, E-selectin induc, FGF22 binding)

Source: PubChem BioAssay
